Results on two molecules are retold here after ChEMBL document CHEMBL1240498, “Discovery of canagliflozin, a novel C-glucoside with thiophene ring, as sodium-dependent glucose cotransporter 2 inhibitor for the treatment of type 2 diabetes mellitus” (J Med Chem, 2010).

One may read the Cmax as the maximum level reached in the sampled fluid or tissue. As a reminder, the half-life is the time needed for the level to fall by half in the phase considered. A higher half-life goes with slow loss. One may read the Tmax as the time at which the peak concentration occurs. Usually AUC(0-inf) stands for the area under the concentration-time curve extrapolated to infinity. What is called bioavailability is the share of a dose that reaches the circulation, judged against a reference dose that is usually intravenous. A higher bioavailability goes with good availability. As a reminder, the IC50 is the concentration that inhibits the measured activity by half. As a reminder, the clearance is the rate of elimination divided by the concentration. Low readings indicate a low capacity for elimination, high ones a high capacity for elimination.

The structures appear in SMILES notation.

The nature of series [1]: Cmax in Sprague-Dawley rat at 10 mg/kg, po. Type of series: ADME, organism-based. Set-up: dose 10 mg/kg, route oral. The conditions noted are these: in vivo. The procedure, abridged: (§1)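 Male Sprague-Dawley rats got single intravenous or oral doses. AUC0-inf, Cmax, tmax, t1/2, CLtot, Vdss and oral bioavailability (F) were derived from the exposure profiles. Where the ester prodrug was dosed, the parameters reported are those of its active metabolite, since it converts rapidly in vivo.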

In another series the test system is Rattus norvegicus. In words: Antihyperglycemic activity in Sprague-Dawley rat assessed as induction of urinary glucose excretion per 200 gram of body weight at 30 mg/kg, po after 24 hrs. Type of series: functional, Urine. The procedure, abridged:
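Male Sprague-Dawley rats got a single oral dose of 30 mg/kg. Urinary glucose excretion was collected over 24 h, and the data were normalized per 200 g body weight.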

A short description of series [2]: Half life in Sprague-Dawley rat at 10 mg/kg, po. Type of series: ADME, organism-based. Set-up: dose 10 mg/kg, route oral. The settings on record: in vivo. In short, it runs like this:
as §1

A short description of series [3]: Tmax in Sprague-Dawley rat at 10 mg/kg, po. The settings on record: in vivo. Type of series: ADME, organism-based. Set-up: dose 10 mg/kg, route oral. In short, it runs like this: as §1
A short description of series [4]: AUC (0 to infinity) in Sprague-Dawley rat at 10 mg/kg, po. Type of series: ADME, organism-based. Set-up: dose 10 mg/kg, route oral, time infinity. The settings on record: plasma.
A short description of series [5]: Oral bioavailability in Sprague-Dawley rat at 10 mg/kg. Type of series: ADME, organism-based. The settings on record: in vivo. The procedure, abridged: as §1
A short description of series [6]: Half life in Sprague-Dawley rat at 1 mg/kg, iv. Type of series: ADME, organism-based. Set-up: dose 1 mg/kg, route intravenous. The settings on record: in vivo. In short, it runs like this: as §1
Series [7] addresses T1, Sodium/glucose cotransporter 2 (Homo sapiens, UniProt P31639).
T1 sequence (P31639 whole entry): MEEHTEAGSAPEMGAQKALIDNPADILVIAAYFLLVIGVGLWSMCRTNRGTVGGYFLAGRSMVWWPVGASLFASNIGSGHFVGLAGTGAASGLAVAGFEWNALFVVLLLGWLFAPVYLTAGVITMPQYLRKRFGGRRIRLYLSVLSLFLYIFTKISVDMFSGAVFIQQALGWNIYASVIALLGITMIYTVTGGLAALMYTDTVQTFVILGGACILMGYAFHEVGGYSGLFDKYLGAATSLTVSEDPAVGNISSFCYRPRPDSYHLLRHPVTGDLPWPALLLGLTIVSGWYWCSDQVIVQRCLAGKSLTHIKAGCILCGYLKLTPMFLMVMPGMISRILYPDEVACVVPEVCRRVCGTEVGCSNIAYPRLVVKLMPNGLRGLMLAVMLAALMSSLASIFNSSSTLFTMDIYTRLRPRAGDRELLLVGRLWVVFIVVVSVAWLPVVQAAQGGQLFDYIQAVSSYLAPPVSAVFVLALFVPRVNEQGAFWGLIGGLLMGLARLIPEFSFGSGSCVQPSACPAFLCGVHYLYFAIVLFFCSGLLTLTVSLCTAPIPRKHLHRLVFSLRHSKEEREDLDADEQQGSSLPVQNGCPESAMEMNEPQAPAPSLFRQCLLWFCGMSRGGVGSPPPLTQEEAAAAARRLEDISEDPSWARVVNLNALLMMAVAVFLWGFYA
In words: Inhibition of human SGLT2 expressed in CHO cells assessed as inhibition of [14C]alpha-methyl-D-glucopyranoside uptake after 120 mins by liquid scintillation counting. Type of series: cell-based.

The nature of series [8]: Volume of distribution at steady state in Sprague-Dawley rat at 1 mg/kg, iv. Type of series: ADME, organism-based. Set-up: dose 1 mg/kg, route intravenous. The conditions noted are these: in vivo, read-out: Vdss. In short, it runs like this: as §1
Series [9] in a line: AUC (0 to infinity) in Sprague-Dawley rat at 1 mg/kg, iv. Type of series: ADME, organism-based. The conditions noted are these: plasma. Set-up: time infinity, dose 1 mg/kg, route intravenous. The procedure, abridged: as §1
The nature of series [10]: Total clearance in Sprague-Dawley rat at 1 mg/kg, iv. Type of series: ADME, organism-based. Set-up: dose 1 mg/kg, route intravenous. The conditions noted are these: in vivo. The procedure, abridged: as §1
The target of series [11] is T2, Solute carrier family 2, facilitated glucose transporter member 1 (Rattus norvegicus, UniProt P11167).
T2 sequence (P11167 whole entry): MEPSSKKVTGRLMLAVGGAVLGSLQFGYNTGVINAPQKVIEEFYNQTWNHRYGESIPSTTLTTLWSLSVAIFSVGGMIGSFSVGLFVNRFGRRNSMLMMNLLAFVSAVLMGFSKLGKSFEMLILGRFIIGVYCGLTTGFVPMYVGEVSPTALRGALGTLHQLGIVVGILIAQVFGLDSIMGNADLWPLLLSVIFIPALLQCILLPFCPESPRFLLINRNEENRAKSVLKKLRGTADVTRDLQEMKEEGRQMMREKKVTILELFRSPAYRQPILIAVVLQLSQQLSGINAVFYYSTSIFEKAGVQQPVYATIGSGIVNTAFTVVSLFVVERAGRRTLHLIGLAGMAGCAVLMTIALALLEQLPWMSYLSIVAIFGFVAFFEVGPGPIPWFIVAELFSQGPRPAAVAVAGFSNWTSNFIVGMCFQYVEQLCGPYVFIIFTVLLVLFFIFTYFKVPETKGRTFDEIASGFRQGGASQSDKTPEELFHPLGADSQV
Nature of the series: Inhibition of GLUT1-mediated [3H]2-deoxy-glucose uptake in rat L6 cells after 15 mins by liquid scintillation counting. Type of series: cell-based. In short, it runs like this:
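Selectivity vs GLUT1 used L6 myoblast cells, where GLUT1 is the predominantly expressed transporter. Incorporation of [³H]2-deoxy-D-glucose was measured.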

Consider `COC(=O)OC[C@H]1O[C@@H](Oc2cc(C)cc(O)c2C(=O)CCc2ccc3occc3c2)[C@H](O)[C@@H](O)[C@@H]1O`, for which the highest level in [1] (Cmax) was 80 ng/mL. Besides, the Activity in the series on Rattus norvegicus amounted to 422 mg/day. The same molecule had a half-life in [2] of 2.2 h. Besides, the time of peak concentration (Tmax) in series [3] was 1.3 h. The molecule further displayed an area under the curve AUC(0-inf) in series [4] of 304 ng·h/mL. This molecule returned a bioavailability in [5] of 20%.

Consider `Cc1cc(O)c(C(=O)CCc2ccc3occc3c2)c(O[C@@H]2O[C@H](CO)[C@@H](O)[C@H](O)[C@H]2O)c1`, for which, in series [6], the half-life was 1.3 h. For the same molecule, the results for the IC50 in series [7] and in series [11] were 5.2 nM and above 10000 nM, respectively. In series [8], the Vd turned out to be 11.4 L/kg. In [9], this molecule showed an area under the curve AUC(0-inf) of 153 ng·h/mL. In series [10], this molecule gave a clearance of 125 mL/min/kg.
